The EternaBench riboswitch data

Test system: MS2 coat protein
Experiment: apparent Kd, MS2 coat protein; higher = weaker binding; RNA-MaP array; FMN 200 µM where present
Procedure, shortened: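 The apparent Kd comes from binding curves fitted cluster by cluster, filtered, and summarised as a median. Those curves followed SNAP-549-labelled MS2 coat protein from 0.7 or 1.5 nM, doubling to 3 µM, on Illumina sequencing-chip clusters where stalled E. coli RNA polymerase had transcribed the designs, without and then with constant ligand. The buffer was 100 mM Tris-HCl pH 7.5, 80 mM KCl, 4 mM MgCl2, BSA, DTT, yeast tRNA and Tween-20, and green signal was normalised to red-channel RNA signal and control-cluster median Fmax.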

[1] = designed as: OFF switch for flavin mononucleotide, no ligand
[2] = ligand present: flavin mononucleotide, designed as: OFF switch for flavin mononucleotide
[3] = designed as: ON switch for flavin mononucleotide, no ligand
[4] = ligand present: flavin mononucleotide, designed as: ON switch for flavin mononucleotide

Sequence	apparent Kd [1] [nM]	apparent Kd [2] [nM]	apparent Kd [3] [nM]	apparent Kd [4] [nM]
GUAGUUUAUGUAGGAUAUGCGAGGCGAGCCUAAGCAGAAGGACAUGAGGAUCACCCAUGUAUUGCGGUCUGCGUUCAGAUCGCU	33.2	133		
GCACUGGAUGUAGGAUAUCAGGACGAUAAGUCCUGAGAAGGACAUGAGGAUCACCCAUGUGACUCAUAACCAGUGCAUAAUAUA	27	142		
AGGCUUGCCACAGGAUAUGCUGACAUGAGAGAAGCAGAAGGGUGGUCGACGUUUUGGCGACAUGAGGAUCACCCAUGUUAGCGU			178	28.3
UUAAUUAAUUAAUUGCAGUUUACAUGAGGAUCACCCAUGUAUAAGGAUAUCGUCAGGAAUACUGACGAGAAGGUAUACAUCUGC	19	31.8		
UUUUUGUCAGGAUAUCCACCCACCACCUUCGGGUGGUGGGUGGAGAAGGGACAUGAGGAUCACCCAUGUAGUUU	74.6	221		
UUCAUCAAGGAAGGAUAUCUAUAUCCAACAUGAGGAUCACCCAUGUUGAGGAUCACCCAUGUAAAGGAGAAGGUUCAUAUAACU			58.1	50.7
AUCGUUGGAGGAUAUGCUUGGAAAAAAAAAAAAAAAAAAAAACAUGAGGAUCACCCAUGUAGAAGGUCAAUGGA	52.6	47.2		
CGCAAUAUACAGAAGGAGUUAUUUAGAGGUUUACUAGGAUAUGUUCACAUGAGGAUCACCCAUGUCAUAUGGUUUUUUAUUGCG	10.1	8.96		
GUAGCACAUGAAAAUAUAACAUGAGGAUCACCCAUGUGUUAUGAGGAUAUGGAUGUGAAGUUAAUCCAGAAGGCAUUAUGCUAC			21.5	11.7
UGCACCAACGAGAAGGCACAGAUCCAGCUCUUGACAUGAGGAUCACCCAUGUGAGGAUAUCGUAGGUGCGAUUUGGGACAAUCU	11	91.8		
CCUCGGUAGACAGGAUAUCCUUACAUGAGGAUCACCCAUGUAGCAAGACAUGGAGAAGGGUCACUGUGGGUAAAAGCGCAUAUC			225	14
GUUAAGGUAGGAUAUACGAGAAUAUAGGGUAGAUAUAUAACACAUGAGGAUCACCCAUGUAGAAGGACCAAUUG	33.8	95.6		
CGGUGACGUGUAGGAUAUGGCGAUGGGUUUUGGCCAGAAGGACAUGAGGAUCACCCAUGUGGUAGAGGGCUGGCGGCUGCCCGU	13.6	57.5		
GCAGCACAGAUUUACAUGAGGAUCACCCAUGUCUAUUAAGAUGAGGAUAUGCUUCGAAUGAUGUUGCAGAAGGCAUUGUGCUGC			10.9	6.6
UUGUUACAUGAGGAUCACCCAUGUGAGGAUAUGUGUAUCCCUAAAAAAGUGUGGGACCACAGAAGGUACUUGGA	54.6	68.1		
UAGUAUCUGCAGGAUAUCAGUGGAAAACACGUAUGAGAAGGGCAGACAUGAGGAUCACCCAUGUAUAGGGUCCG	81.4	206		
CUUCGACAUGAGGAUCACCCAUGUCAGGAUAUUGUGUAUCGGGUUUUUUACGGAAAGGCAAGAAGGGAUGUGUG	29.7	24.8		
AAAAAACAUGAGGAUCACCCAUGUGAGGAUAUCUGUAUUCAAUCCUCGGAUUGAAUACAGAGAAGGCACAUGGG	26.6	26.9		
GUCUACCUAGGAUAUACAUGAGGAUCACCCAUGUAAAGUUUCGUAAAAAGAUAAUCGAGUAGAAGGAGGUGGAU	20.3	20.9		
GGAUGACAAAGUCAUCCUAAACGAACAUGAGGAUCACCCAUGUAGGAUAUGCAACUCAAAGAGUUGCAGAAGGACAUGUGCCUU	37.2	230		
CGCUGUCAUGCAGGAUAUGCAUUGGAUUACAAUGCAGAAGGGCGAUUACAUGAGGAUCACCCAUGUGUAGACGGUGAAGAAGAG			137	13.1
GUGCUCGUGUAAGGAUAUGCAGCCGUUUCGGCUGCAGAAGGUACUAUAAUACAUGAGGAUCACCCAUGUCUCUAUAAUUUGGUG			148	214
CUGUGACGGUGCGCAUGUGGACGGAGAAGGCAGACAUGAGGAUCACCCAUGUGAGCCUGCUAUUCUGAGGAUAUCCGUUCGCAC	31.8	192		
CUUCAGUCAGGAUAUGUUAAUCUCGCCACUCGGCGAGCCGGACAGAAGGGACAUGAGGAUCACCCAUGUUAAAA	37.6	22.2		
AUCUUGUCAGGAUAUCUGACAAGUGACUUCGGUCACAGUUCAGAGAAGGUACAUGAGGAUCACCCAUGUAGAAC	17.4	18.6		
GGAUAGGACAGAGGAUAUACGUGCUAGAGAUACUAGCAAAAUUCCCUCACAUGAGGAUCACCCAUGUAGAAGGCUGUCCUAUCG	5.68	49.6		
UGAACUUCAGAGAAGGUCGAAUCGCAACGGUUCGAAGGAUAUCUGGAAACAUGAGGAUCACCCAUGUAACCGGGUGGAUGUCCU	56.8	246		
CGCAAACAUGAGGAUCACCCAUGUCAUUGUGGUCAAGGAUAUGGGUUCCUAAAUGGAACACCAGAAGGUGAAAAGA			164	33.5

Sequence	apparent Kd [1] [nM]	apparent Kd [2] [nM]	apparent Kd [3] [nM]	apparent Kd [4] [nM]
AAAUUGCUAGAGGAUAUCGGAUAGGAUCUAUUACGAGAAGGUUGGACAUGAGGAUCACCCAUGUUCUGUUGGGA	23.8	23.5		
GGACGUCACAUCUACAUGAGGAUCACCCAUGUCUCUUGAGAUGAGGAUAUGUAUACGAAUCGUUUAUAGAAGGCAUGGACGUCC			348	325
UUACUCAUGUAAGGAUAUGCAGCCGUUUCGGCUGCAGAAGGUACUAUAAUACAUGAGGAUCACCCAUGUCUUUUUAAAUUAGAC			111	49.7
AUUCCUCCUGUGAGGAUAUGCGUUUCGCACUCGUCGCAGAAGGCACAUGAGGAUCACCCAUGUGAGUUACCAAA	14.8	20		
UUGCGGUAGGAGAAGGACAGAGGCUUCAUUACAUACAUGAGGAUCACCCAUGUAGGAUAUCCUACCUAACGCGGCCUCCUCCUG	11.1	19.8		
AAAAAGUCAGGAUAUAGCAAAGGUCACGAAAGUGACAAAGGCUAGAAGGGACAUGAGGAUCACCCAUGUAAAAA	31	39.1		
AACAGUACAGGAUAUACAUGAGGAUCACCCAUGUGAGAAUUUAGCAGCGUACCACACAGUAGAAGGGUAAUGGA	28.2	25.5		
GCAGAAGUAGUGAGGAUAUGCUCUACCUCGGUAGAGCAGAAGGCACAUGAGGAUCACCCAUGUGAUUCUUCUGC	26.9	158		
UAGUAUAAGGGCAUUAAACAUGAGGAUCACCCAUGUACAAUAGAGGAUAUGCAUUUCGGUUUAGAGUAGAAGGUUAGAGAAUAU	31.3	38.1		
GCCGUAAGUGUGAGGAUAUACCUAUGGAUACAUAGGUAGAAGGCACAUGAGGAUCACCCAUGUUCUUAAUCGGC	130	296		
CACUGCAUGUAAGGAUAUCGACUGGAAUACAGUCGAGAAGGUACAUGAGGAUCACCCAUGUAAAUAAUAAUAAAUAAAGCAGUG	15.3	24.4		
GUGCAUGUGCGAACUAACCCACAUGAGGAUCACCCAUGUAGGAGAAGGGUCCGGAGGUGCCGUGGACAGGAUAUCCUACGCCUU	17.5	33.2		
AAAGGACGAGGAUAUACAUGAGGAUCACCCAUGUAAAAAGCGUAGCAAAAGUGCUUAUGUAGAAGGCGUCCAAA	21.9	59.2		
CUUUCGUGAGGAUAUGUGGCUUCGAUCGUGAGAUCGAAGCUACAGAAGGCACAUGAGGAUCACCCAUGUUCCUC	38.5	544		
GGUUGGCGAGGAUAUACAUGAGGAUCACCCAUGUGAGAGAAAAAAGUGAGAACGAAAAGUAGAAGGCGCUGACG	43.5	176		
CUAGCUAUCGGAGGAUAUUCAUACCGGAAACGGACAUGAGGAUCACCCAUGUGCGGAAACGCUUGGGAGAAGGCCGAUAGCUAG			210	18.9
GGAUAGUGAGGAUAUCGAUGUUAGGAGGAGUAGAUAGGAGGCGAGAAGGCACAUGAGGAUCACCCAUGUAUGGA	58.7	45.5		
CCAGCAACAUGAGGAUCACCCAUGUAGGAUAUCGCUAUUGUAAUCAUGAAACAUGAUUACAAUAGCGAGAAGGACAUAUGCUAA	9.29	10.2		
GCUCUGGCAUGAGGAUAUGGUCAGCUUUGCUGACCAGAAGGCAUGUCAAUAGACAUGAGGAUCACCCAUGUAGUUAACAGAGCA			538	37.3
UUCAGCUCGUGAGGAUAUACAUGUGCUGGAAACAGCACUAAUUAAUUCACAUGAGGAUCACCCAUGUAGAAGGCACGAGCUGAG	15.7	18.1		
AUUACAUGAGGAUCACCCAUGUACGGCACGUUUCAAAACACUGAGGAUAUACGAUAUGUAGGAACGUAGAAGGCAGUGGGUGCA			99.7	34
CACGGUGAUGUAGGAUAUACGCUGGAAUACAGCGUAGAAGGACAUGAGGAUCACCCAUGUAAAGUGUCUCCAAAUAACACCGUG	32.5	90.5		
GGACGUCUCAUUAACAUGAGGAUCACCCAUGUCGAUAGACAUGAGGAUAUGGAUCCGAAUCGGAUCCAGAAGGCAUGGACGUCC			1170	72.4
CGUCUCAUAGGAUAUGCACGGAGGCAGGUCCUUGGCAACACACAUGAGGAUCACCCAUGUAGAAGGAUGCUACG	19.4	30.5		
AUUGUAUAGGAAGGAUAUAGAAUAUUAUUUUAACAUGAGGAUCACCCAUGUAACCUUAUGUGUAGCUAGAAGGUCCAUUUGUUA	248	302		
GUUGUGUAAGGAUAUGCCUGGCCGUGAGGCCAGAUUGAAUGGCAGAAGGUACAUGAGGAUCACCCAUGUACGGG	33.2	188		
AACCCUACUGAGGAUAUGAAACGGCUAGACGCAUCAGAAGGCAGUACAUGAGGAUCACCCAUGUACCUCCGGGC	13.3	20.9		
